The source made the active and inactive calls. The calls are words filed in the database; no cut-off is given here.
Experiments:
[1] = AUC (0 to last) in CD-1 mouse plasma at 10 mg/kg, ip by UPLC analysis; format: ADME, organism-based; design: dose 10 mg/kg, time 0 - last, route intraperitoneal
Outline: (§1)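 Male CD-1 mice, 6–7 weeks old, about 30 g, fed and watered ad libitum. Single dose of 10 mg/kg ip or 25 mg/kg sc, given as 100 μL formulation; n = 3 per time point per route. At set times, blood was taken by cardiac puncture with heparinized syringes and spun to plasma. Brains were harvested after transcardiac saline perfusion, weighed and flash-frozen. Brain levels are in pmol/mg tissue.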

[2] = AUC (0 to last) in CD-1 mouse plasma at 25 mg/kg, sc by UPLC analysis; format: ADME, organism-based; design: dose 25 mg/kg, route subcutaneous, time 0 - last; outline: as §1
Mus musculus [3] = experiment: Time at which plasma concentration stays above in-vitro Ki for ADAM10 in CD-1 mouse at 10 mg/kg, ip by UPLC analysis; format: ADME, organism-based; details: in vivo; outline: as §1
Mus musculus [4] = experiment: Time at which brain concentration stays above in-vitro Ki for ADAM10 in CD-1 mouse at 10 mg/kg, ip by UPLC analysis; format: ADME, organism-based; details: in vivo; outline: as §1
[5] = AUC (0 to last) in CD-1 mouse brain assessed per mg tissue at 10 mg/kg, ip by UPLC analysis; format: ADME, organism-based; details: in vivo; outline: as §1
[6] = target: Matrix metalloproteinase-14 (Homo sapiens) (UniProt P50281); experiment: Inhibition of recombinant human MMP14 catalytic domain (89 to 265 residues) expressed in Escherichia coli using MOCAc-Pro-Leu-Gly-Leu-A2pr(Dnp)-Ala-Arg-NH2 as substrate at 10 uM by fluorescence spectrophotometric method relative to control
Outline: (§2)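 Single inhibitor concentration of 10 μM, reported as percent inhibition. Enzymes and substrates as in earlier work, with inhibition run by a previously reported protocol.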

[7] = Primary phase half life in CD-1 mouse brain at 25 mg/kg, sc by UPLC analysis; format: ADME, organism-based; details: read-out: alphat1/2; outline: as §1
[8] = target: T1, Disintegrin and metalloproteinase domain-containing protein 9 (Homo sapiens) (UniProt Q13443); experiment: Inhibition of recombinant human C-terminal His10-tagged ADAM9 (Ala206 to Asp697 residues) expressed in mouse cells using McaPLAQAV-Dpa-RSSSR-NH2 as substrate at 10 uM by fluorescence spectrophotometric method relative to control; outline: as §2
T1 sequence (whole entry): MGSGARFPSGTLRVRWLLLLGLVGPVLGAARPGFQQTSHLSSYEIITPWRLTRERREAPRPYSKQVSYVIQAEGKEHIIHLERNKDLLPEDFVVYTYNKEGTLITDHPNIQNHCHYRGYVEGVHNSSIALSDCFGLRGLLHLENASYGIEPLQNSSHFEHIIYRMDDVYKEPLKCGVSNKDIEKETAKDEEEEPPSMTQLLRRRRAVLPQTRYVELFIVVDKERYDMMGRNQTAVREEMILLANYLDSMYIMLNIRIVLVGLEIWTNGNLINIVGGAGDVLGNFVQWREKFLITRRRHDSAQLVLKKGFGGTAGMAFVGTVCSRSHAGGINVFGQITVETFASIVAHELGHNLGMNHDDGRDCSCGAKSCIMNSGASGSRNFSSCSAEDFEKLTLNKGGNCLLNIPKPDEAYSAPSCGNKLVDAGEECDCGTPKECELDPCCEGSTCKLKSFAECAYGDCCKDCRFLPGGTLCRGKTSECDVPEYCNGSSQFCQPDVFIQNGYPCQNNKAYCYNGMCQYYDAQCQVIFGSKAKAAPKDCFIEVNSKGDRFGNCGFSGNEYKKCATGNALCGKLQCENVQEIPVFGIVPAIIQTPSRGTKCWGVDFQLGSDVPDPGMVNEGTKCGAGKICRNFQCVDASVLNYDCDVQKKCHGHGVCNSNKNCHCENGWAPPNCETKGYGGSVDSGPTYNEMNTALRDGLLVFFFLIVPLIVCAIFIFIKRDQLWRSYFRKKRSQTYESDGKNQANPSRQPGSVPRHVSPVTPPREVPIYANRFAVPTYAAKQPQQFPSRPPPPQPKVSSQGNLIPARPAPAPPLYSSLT

[9] = Elimination half life in CD-1 mouse brain at 25 mg/kg, sc by UPLC analysis; format: ADME, organism-based; details: read-out: beta t1/2; outline: as §1
[10] = Ratio of AUC (0 to infinity) in brain to plasma in CD-1 mouse at 25 mg/kg, sc by UPLC analysis; format: ADME, organism-based; details: read-out: Ratio AUC
Outline: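 Male CD-1 mice (6–7 weeks, about 30 g) received one dose: 10 mg/kg ip or 25 mg/kg sc, with n = 3 per time point per route. At set times, plasma came from heparinized cardiac-puncture blood. Brain was taken after transcardiac saline perfusion, weighed and flash-frozen. Brain levels were in pmol/mg tissue, plasma in μM. Value is AUCbrain/AUCplasma.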

Mus musculus [11] = experiment: Time at which brain concentration stays above in-vitro Ki for ADAM10 in CD-1 mouse at 25 mg/kg, sc by UPLC analysis; format: ADME, organism-based; details: in vivo; outline: as §1
[12] = Primary phase half life in CD-1 mouse plasma at 10 mg/kg, ip by UPLC analysis; format: ADME, organism-based; details: read-out: alphat1/2; outline: as §1
[13] = Elimination half life in CD-1 mouse plasma at 10 mg/kg, ip by UPLC analysis; format: ADME, organism-based; details: read-out: beta t1/2; outline: as §1
[14] = Elimination half life in CD-1 mouse brain at 10 mg/kg, ip by UPLC analysis; format: ADME, organism-based; details: read-out: beta t1/2; outline: as §1
[15] = target: T2, Interstitial collagenase (Homo sapiens) (UniProt P03956); experiment: Inhibition of recombinant human MMP1 catalytic domain (Phe100 to Gln268 residues) expressed in Escherichia coli at 10 uM using McaKPLGL-Dpa-AR-NH2 as substrate by fluorescence spectrophotometric method; outline: as §2
T2 sequence (whole entry): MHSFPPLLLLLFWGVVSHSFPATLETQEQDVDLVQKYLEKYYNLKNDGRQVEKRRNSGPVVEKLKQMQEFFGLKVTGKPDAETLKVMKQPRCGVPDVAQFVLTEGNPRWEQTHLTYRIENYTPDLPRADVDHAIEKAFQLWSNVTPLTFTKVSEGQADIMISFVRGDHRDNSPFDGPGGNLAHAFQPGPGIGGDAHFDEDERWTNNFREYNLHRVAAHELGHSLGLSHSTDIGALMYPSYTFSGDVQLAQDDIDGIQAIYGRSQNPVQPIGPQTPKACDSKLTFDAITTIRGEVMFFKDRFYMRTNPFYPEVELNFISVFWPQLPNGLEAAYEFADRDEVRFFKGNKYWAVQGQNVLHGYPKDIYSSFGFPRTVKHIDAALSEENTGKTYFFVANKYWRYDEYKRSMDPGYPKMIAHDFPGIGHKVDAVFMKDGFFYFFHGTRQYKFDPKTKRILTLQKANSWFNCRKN

AUC(0-t) [1]: 2.58 µM·h
AUC(0-t) [2]: 18.4 µM·h
Time (Mus musculus [3]): 6 h
Time (Mus musculus [4]): 20 min
AUClast [5]: 12.1 pmol·min
inhibition [6]: 19%
half-life [7]: 0.19 h
inhibition [8]: 15%
half-life [9]: 10.5 h
Kp [10]: 0.0693
Time (Mus musculus [11]): 100 min
half-life [12]: 0.207 h
half-life [13]: 5.25 h
half-life [14]: 3.4 h
inhibition [15]: inactive
Structure (SMILES): O=C(NO)[C@H]1C[C@H](OC(=O)N2CCCC2)CC[C@@H]1C(=O)N1CCC(c2ccccc2)CC1

Reference: ChEMBL document CHEMBL4145666, “In Search of Selectivity in Inhibition of ADAM10” (ACS Med Chem Lett, 2018)
